pIC50: −log10 of the molar value.
target: T1, M-phase inducer phosphatase 1 (Homo sapiens, UniProt P30304); assay: Inhibitory activity tested against cell division cycle 25A (assay using fluorescein diphosphate (FDP) as substrate)
T1 sequence (P30304 whole entry): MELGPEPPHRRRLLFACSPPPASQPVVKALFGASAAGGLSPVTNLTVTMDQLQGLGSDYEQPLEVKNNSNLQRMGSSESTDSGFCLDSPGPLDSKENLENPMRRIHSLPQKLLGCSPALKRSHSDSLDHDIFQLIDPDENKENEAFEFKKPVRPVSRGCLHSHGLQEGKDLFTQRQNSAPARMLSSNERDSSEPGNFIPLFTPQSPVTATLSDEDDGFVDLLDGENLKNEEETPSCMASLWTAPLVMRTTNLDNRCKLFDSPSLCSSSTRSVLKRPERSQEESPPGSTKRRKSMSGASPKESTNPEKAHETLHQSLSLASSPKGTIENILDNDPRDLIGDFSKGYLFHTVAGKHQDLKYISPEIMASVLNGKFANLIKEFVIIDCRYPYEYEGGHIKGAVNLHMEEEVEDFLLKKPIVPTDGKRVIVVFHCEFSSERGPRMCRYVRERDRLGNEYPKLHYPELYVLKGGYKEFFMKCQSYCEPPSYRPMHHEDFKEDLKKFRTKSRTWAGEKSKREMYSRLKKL
Procedure, shortened: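 Recombinant human GST-Cdc25A fusion protein, each batch calibrated so that FDP was dephosphorylated linearly over 20 min. Fluorescein diphosphate was the substrate. Reactions ran 15 min at 25 °C in the dark and were stopped with sodium orthovanadate. IC50 came from at least two independent runs, each in triplicate.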

| SMILES | pIC50 |
| --- | --- |
| CC(C)CCC[C@@H](C)[C@H]1CC[C@H]2[C@@H]3CC[C@H]4C[C@@H](O/C(S)=N\c5ccccc5)CC[C@]4(C)[C@H]3CC[C@]12C | 5.68 |
| CC(C)CCC[C@@H](C)[C@H]1CC[C@H]2[C@@H]3CC(=O)O[C@@](C)(CC/C=C\C#N)[C@H]3CC[C@]12C | < 4.30 |
| CCOC(=O)CC(=O)CSC(=S)O[C@H]1CC[C@@]2(C)[C@@H](CC[C@@H]3[C@@H]2CC[C@]2(C)[C@@H]([C@H](C)CCCC(C)C)CC[C@@H]32)C1 | < 4.00 |
| CC(C)CCC[C@@H](C)[C@H]1CC[C@H]2[C@H](CC(=O)O)[C@@H]([C@@]3(C)CCC=CC3=O)CC[C@]12C | 5.02 |
| CC(C)CCC[C@@H](C)[C@H]1CC[C@H]2[C@@H]3CC[C@H]4C[C@@H](OCC(=O)O)CC[C@]4(C)[C@H]3CC[C@]12C | 6.15 |
| C/C(=C/CCCC#N)[C@H]1CC[C@]2(C)[C@@H](C(C)CCCC(C)C)CC[C@H]2[C@@H]1CC(=O)O (stereo not given in full) | 5.62 |

Next, values leading:

| pIC50 | SMILES |
| --- | --- |
| 4.44 | C/C(=C/C/C=C\C#N)[C@H]1CC[C@]2(C)[C@@H](C(C)CCCC(C)C)CC[C@H]2[C@@H]1CC(=O)O (stereo not given in full) |
| 4.98 | COC(CC#N)CC[C@@]1(C)OC(=O)C[C@H]2[C@@H]3CC[C@H]([C@H](C)CCCC(C)C)[C@@]3(C)CC[C@@H]21 (stereo not given in full) |
| 5.03 | CC(=O)OC1CC[C@](C)([C@H]2CC[C@]3(C)[C@@H]([C@H](C)CCCC(C)C)CC[C@H]3[C@@H]2CC(=O)O)C(=O)C1 (stereo not given in full) |
| < 4.00 | CCOC(=O)CSC(=S)O[C@H]1CC[C@@]2(C)[C@@H](CC[C@@H]3[C@@H]2CC[C@]2(C)[C@@H]([C@H](C)CCCC(C)C)CC[C@@H]32)C1 |
| 5.24 | CC(C)CCC[C@@H](C)[C@H]1CC[C@H]2[C@H](CC(=O)O)[C@@H]([C@@]3(C)CC=CCC3=O)CC[C@]12C |
| < 4.00 | CCOC(=O)C(C)SC(=S)O[C@H]1CC[C@@]2(C)[C@@H](CC[C@@H]3[C@@H]2CC[C@]2(C)[C@@H]([C@H](C)CCCC(C)C)CC[C@@H]32)C1 (stereo not given in full) |
| < 4.00 | CC(C)CCC[C@@H](C)[C@H]1CC[C@H]2[C@@H]3CC[C@H]4C[C@@H](OC(=S)SCC(=O)c5ccccc5)CC[C@]4(C)[C@H]3CC[C@]12C |
| 5.54 | C=C(CCC(CC#N)OCC)[C@H]1CC[C@]2(C)[C@@H](C(C)CCCC(C)C)CC[C@H]2[C@@H]1CC(=O)O (stereo not given in full) |
| 6.05 | CC(C)CCC[C@@H](C)[C@H]1CC[C@H]2[C@@H]3CC[C@H]4C[C@@H](OC(=S)SCC(=O)O)CC[C@]4(C)[C@H]3CC[C@]12C |

Source: ChEMBL document CHEMBL1134845, “Syntheses and biological activities of a novel group of steroidal derived inhibitors for human Cdc25A protein phosphatase” (J Med Chem, 2001)
